Columns and labels:
Mus musculus [1] = assay: Intraperitoneal dose that produces a half maximal response in mouse gall bladder emptying assay (in vivo); type: functional; details: ip
Mus musculus [2] = assay: Maximal response at 1 nmol/kg intraperitoneal dose; type: functional
Mus musculus [3] = assay: Maximal response at 1 nmol/kg peroral dose; type: functional
Mus musculus [4] = assay: Peroral dose that produces a half maximal response in mouse gall bladder emptying assay (in vivo); type: functional; details: po
Rattus norvegicus [5] = assay: Maximal response at 0.5 umol/kg intraperitoneal dose; type: functional
Rattus norvegicus [6] = assay: Anorectic potency in rat was tested and intraperitoneal dose that produces a half maximal response (in vivo); type: functional; details: ip
[7] = target: T1, Gastrin/cholecystokinin type B receptor (Homo sapiens, UniProt P32239); assay: In vitro for binding affinity against human cholecystokinin type B receptor.
T1 sequence (P32239 whole entry): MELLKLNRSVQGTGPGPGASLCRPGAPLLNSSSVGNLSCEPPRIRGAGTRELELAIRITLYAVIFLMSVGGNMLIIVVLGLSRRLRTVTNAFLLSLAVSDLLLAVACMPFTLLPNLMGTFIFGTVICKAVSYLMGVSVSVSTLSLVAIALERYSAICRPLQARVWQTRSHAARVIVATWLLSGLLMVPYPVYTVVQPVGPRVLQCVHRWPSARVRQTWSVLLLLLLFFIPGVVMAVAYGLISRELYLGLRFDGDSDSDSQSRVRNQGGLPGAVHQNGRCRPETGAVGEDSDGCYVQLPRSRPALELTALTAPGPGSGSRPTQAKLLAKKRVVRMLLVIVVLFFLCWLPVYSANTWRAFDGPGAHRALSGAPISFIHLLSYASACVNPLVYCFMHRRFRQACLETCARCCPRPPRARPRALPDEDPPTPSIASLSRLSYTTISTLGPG

[8] = target: T2, Cholecystokinin receptor type A (Homo sapiens, UniProt P32238); assay: In vitro for binding affinity against human cholecystokinin type A receptor.
T2 sequence (P32238 whole entry): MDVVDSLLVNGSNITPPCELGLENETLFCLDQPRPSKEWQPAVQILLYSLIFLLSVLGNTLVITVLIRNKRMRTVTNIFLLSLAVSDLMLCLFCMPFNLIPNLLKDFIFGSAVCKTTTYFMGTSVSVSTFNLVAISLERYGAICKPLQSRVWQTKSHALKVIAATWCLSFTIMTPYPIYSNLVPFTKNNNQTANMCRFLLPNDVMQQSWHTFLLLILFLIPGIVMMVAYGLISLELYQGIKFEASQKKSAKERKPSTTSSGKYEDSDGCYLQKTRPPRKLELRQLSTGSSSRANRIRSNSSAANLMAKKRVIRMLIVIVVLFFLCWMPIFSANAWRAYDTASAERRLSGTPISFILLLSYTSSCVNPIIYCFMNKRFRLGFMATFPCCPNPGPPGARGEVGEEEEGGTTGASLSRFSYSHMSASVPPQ

Cavia porcellus [9] = species on record: Cavia porcellus; assay: In vitro functional agonist activity in the isolated guinea pig gall bladder, concentration at which 50% of the maximal contraction observed was reported.; details: read-out: ED50 (the source's name)
Cavia porcellus [10] = species on record: Cavia porcellus; assay: In vitro functional efficacy relative to CCK-8 in inducing contraction of the isolated guinea pig gallbladder (GPGB) at a 1 uM concentration.
Summary of the method: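 Isolated guinea pig gallbladder, ligand 1 μM, 30 min at 37 °C; maximal contraction expressed relative to CCK-8 (1 μM) = 100%; values ± 5%.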

[11] = Total body clearance at an intravenous dose of 6.5 mg/kg in rat; type: ADME, organism-based; set-up: dose 6.5 mg/kg, route intravenous; details: in vivo
[12] = Maximum concentration at an intravenous dose of 6.5 mg/kg in rat; type: ADME, organism-based; set-up: dose 6.5 mg/kg, route intravenous; details: in vivo
[13] = Maximum concentration at an peroral dose of 6.2 mg/kg in rat; type: ADME, organism-based; set-up: dose 6.2 mg/kg, route oral; details: in vivo, po
[14] = Oral bioavailability in Long-Evans rats at an peroral dose of 6.5 mg/kg; type: ADME, organism-based; details: rat, in vivo
[15] = Half life period at an intravenous dose of 6.5 mg/kg in rat; type: ADME, organism-based; set-up: dose 6.5 mg/kg, route intravenous; details: in vivo
[16] = Volume of distribution at steady state at an intravenous dose of 6.5 mg/kg in rat; type: ADME, organism-based; set-up: dose 6.5 mg/kg, route intravenous; details: in vivo, read-out: Vss
Mus musculus [17] = assay: maximal response at 1 nmol/kg peroral dose; type: functional

Row | SMILES | IC50 [7] | IC50 [8] | EC50 (Cavia porcellus [9]) | Max (Cavia porcellus [10]) | further results
1 | COc1ccc(N(C(=O)CN2C(=O)C(Cc3nn(C)c4ccccc34)C(=O)N(c3ccccc3)c3ccccc32)C(C)C)cc1 (stereo not given) | – | – | – | – | ED50 (Mus musculus [1]): 0.0008 µmol/kg; Max (Mus musculus [2]): 83%; Max (Mus musculus [3]): 84%; ED50 (Mus musculus [4]): 0.03 µmol/kg; Max (Rattus norvegicus [5]): 98%; ED50 (Rattus norvegicus [6]): 0.22 µmol/kg
2 | COc1ccc(N(C(=O)CN2C(=O)C(Cc3[nH]nc4c3CCCC4)C(=O)N(c3ccccc3)c3ccccc32)C(C)C)cc1 (stereo not given) | 2950 nM | 129 nM | 300 nM | 80% | –
3 | COc1ccc(N(C(=O)CN2C(=O)C(C)(Cc3nn(C)c4ccccc34)C(=O)N(c3ccccc3)c3ccccc32)C(C)C)cc1 (stereo not given) | – | 38.9 nM | 240 nM | 60% | clearance [11]: 31 mL/min/kg; Cmax [12]: 3270 ng/mL; Cmax [13]: 20 ng/mL; bioavailability [14]: 4%; half-life [15]: 7.5 h; Vd [16]: 11.1 L/kg; ED50 (Mus musculus [1]): 0.01 µmol/kg; Max (Mus musculus [3]): 75%; ED50 (Mus musculus [4]): 0.45 µmol/kg
4 | CC(C)N(C(=O)CN1C(=O)C(Cc2n[nH]c3ccccc23)C(=O)N(c2ccccc2)c2ccccc21)c1ccc2c(c1)OCO2 (stereo not given) | 724 nM | 355 nM | 20 nM | 100% | –
5 | COc1ccc(N(C(=O)CN2C(=O)C(C)(Cc3c[nH]c4ccccc34)C(=O)N(c3ccccc3)c3ccccc32)C(C)C)cc1 (stereo not given) | – | – | – | – | ED50 (Mus musculus [1]): 0.0008 µmol/kg; Max (Mus musculus [2]): 91%; Max (Mus musculus [17]): 46%; ED50 (Mus musculus [4]): 0.38 µmol/kg
6 | CC(C)N(C(=O)CN1C(=O)C(Cc2n[nH]c3ccccc23)C(=O)N(c2ccccc2)c2ccccc21)c1ccc(C(F)(F)F)cc1 (stereo not given) | 1660 nM | 661 nM | 230 nM | 80% | –
7 | COc1ccc(N(C(=O)CN2C(=O)C(Cc3n[nH]c4ncccc34)C(=O)N(c3ccccc3)c3ccccc32)C(C)C)cc1 (stereo not given) | 11200 nM | 112 nM | 40 nM | 90% | –
8 | COc1ccc(N(C(=O)CN2C(=O)C(Cc3n[nH]c4ccccc34)C(=O)N(c3ccccc3)c3ccccc32)C2CCCC2)cc1 (stereo not given) | 776 nM | 17 nM | 40 nM | 90% | –
9 | COc1ccc(N(C(=O)CN2C(=O)C(C)(Cc3cn(C)c4ccccc34)C(=O)N(c3ccccc3)c3ccccc32)C(C)C)cc1 (stereo not given) | – | 17.8 nM | – | 40% | –
10 | COc1ccc(N(C(=O)CN2C(=O)C(Cc3c[nH]c4ccccc34)(OC)C(=O)N(c3ccccc3)c3ccccc32)C(C)C)cc1 (stereo not given) | 29500 nM | 13.8 nM | 150 nM | 60% | Max (Mus musculus [2]): 84%; Max (Mus musculus [3]): 54%
11 | COc1ccc(N(C(=O)CN2C(=O)C(Cc3n[nH]c4cccc(F)c34)C(=O)N(c3ccccc3)c3ccccc32)C(C)C)cc1 (stereo not given) | 1700 nM | 17.4 nM | 70 nM | 100% | –
12 | COc1ccccc1N(C(=O)CN1C(=O)C(Cc2n[nH]c3ccccc23)C(=O)N(c2ccccc2)c2ccccc21)C(C)C (stereo not given) | 129 nM | – | 830 nM | 40% | –
13 | CC(C)N(C(=O)CN1C(=O)C(Cc2n[nH]c3ccccc23)C(=O)N(c2ccccc2)c2ccccc21)c1ccc(F)cc1 (stereo not given) | 479 nM | 138 nM | 60 nM | 100% | –
14 | O=C1C(Cc2n[nH]c3ccccc23)C(=O)N(c2ccccc2)c2ccccc2N1CC(=O)N(c1ccccc1)C1CC1 (stereo not given) | 25.1 nM | 525 nM | 20 nM | 70% | –
15 | COc1ccc(N(C(=O)CN2C(=O)C(Cc3n[nH]c4c(F)cccc34)C(=O)N(c3ccccc3)c3ccccc32)C(C)C)cc1 (stereo not given) | 1050 nM | – | 20 nM | 90% | –
16 | CC(C)(C)N(C(=O)CN1C(=O)C(Cc2n[nH]c3ccccc23)C(=O)N(c2ccccc2)c2ccccc21)c1ccccc1 (stereo not given) | – | 891 nM | 110 nM | 90% | –
17 | COc1ccc(N(C(=O)CN2C(=O)C(Cc3nsc4ccccc34)C(=O)N(c3ccccc3)c3ccccc32)C(C)C)cc1 (stereo not given) | – | – | – | 30% | –
18 | COc1ccc(N(C(=O)CN2C(=O)C(Cc3cc(-c4ccccc4)[nH]n3)C(=O)N(c3ccccc3)c3ccccc32)C(C)C)cc1 (stereo not given) | – | – | – | 20% | –
19 | COc1ccc(N(C(=O)CN2C(=O)C(Cc3c[nH]c4ccccc34)C(=O)N(c3ccccc3)c3ccccc32)C(C)C)cc1 (stereo not given) | – | – | – | – | ED50 (Mus musculus [1]): 0.0038 µmol/kg; Max (Mus musculus [2]): 90%; Max (Mus musculus [3]): 74%; ED50 (Mus musculus [4]): 0.1 µmol/kg
20 | COc1ccc(N(C(=O)CN2C(=O)C(Cc3n[nH]c4cc(F)ccc34)C(=O)N(c3ccccc3)c3ccccc32)C(C)C)cc1 (stereo not given) | 589 nM | 29.5 nM | 40 nM | 100% | –
21 | COc1ccc(N(C(=O)CN2C(=O)C(Cc3csc4ccccc34)C(=O)N(c3ccccc3)c3ccccc32)C(C)C)cc1 (stereo not given) | – | – | – | 50% | –
22 | COc1ccc(N(C(=O)CN2C(=O)C(Cc3noc4ccccc34)C(=O)N(c3ccccc3)c3ccccc32)C(C)C)cc1 (stereo not given) | 174000 nM | 89.1 nM | 130 nM | 80% | –
23 | COc1ccc(N(C(=O)CN2C(=O)C(Cc3n[nH]c4cccnc34)C(=O)N(c3ccccc3)c3ccccc32)C(C)C)cc1 (stereo not given) | – | – | – | 40% | –
24 | COc1cccc(N(C(=O)CN2C(=O)C(Cc3n[nH]c4ccccc34)C(=O)N(c3ccccc3)c3ccccc32)C(C)C)c1 (stereo not given) | 191 nM | 479 nM | 70 nM | 90% | –
25 | COc1ccc(N(C(=O)CN2C(=O)C(Cc3coc4ccccc34)C(=O)N(c3ccccc3)c3ccccc32)C(C)C)cc1 (stereo not given) | – | – | – | 40% | –
26 | COc1ccc(N(C(=O)CN2C(=O)C(Cc3cc(C)[nH]n3)C(=O)N(c3ccccc3)c3ccccc32)C(C)C)cc1 (stereo not given) | – | – | – | 20% | –
27 | COc1ccc(N(C(=O)CN2C(=O)C(Cc3n[nH]c4ccc(F)cc34)C(=O)N(c3ccccc3)c3ccccc32)C(C)C)cc1 (stereo not given) | 2510 nM | 42.7 nM | 40 nM | 90% | –
28 | CSCC[C@H](NC(=O)[C@H](Cc1ccc(OS(=O)(=O)O)cc1)NC(=O)[C@@H](N)CC(=O)O)C(=O)NCC(=O)N[C@@H](Cc1c[nH]c2ccccc12)C(=O)N[C@@H](CCSC)C(=O)N[C@@H](CC(=O)O)C(=O)N[C@@H](Cc1ccccc1)C(N)=O [SINCALIDE] | – | – | – | – | Max (Mus musculus [2]): 95%; Max (Rattus norvegicus [5]): 95%; ED50 (Rattus norvegicus [6]): 0.03 µmol/kg
